≈ marks a conversion by molar mass, not a printed value.
Columns and labels:
Enterococcus faecalis [1] = assay: Minimum concentration required to prevent the growth of high level gentamicin and beta- lactamase resistant (HLGR, BLA+) Enterococcus faecalis strain A0089; type: functional; conditions: Enterococcus faecalis; read-out: MIC
Procedure, shortened: (§1)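 Agar dilution susceptibility testing per NCCLS guidelines against resistant clinical isolates, with nonresistant ATCC stock strains run as controls. Plates were read at 19–24 h of incubation. MIC reported in µg/mL.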

Enterococcus faecalis [2] = assay: Minimum concentration required to prevent the growth of high level gentamicin and beta- lactamase resistant (HLGR, BLA+) Enterococcus faecalis strain A0090; type: functional; procedure, shortened: as §1
Enterococcus faecalis [3] = assay: Minimum concentration required to prevent the growth of nonresistant stock strain Enterococcus faecalis 51299 from American Type Culture Collection (ATCC); type: functional; conditions: Enterococcus faecalis; read-out: MIC; procedure, shortened: as §1
Enterococcus faecium = assay: Minimum concentration required to prevent the growth of nonresistant stock strain Enterococcus faecium 19434 from American Type Culture Collection (ATCC); type: functional; conditions: Enterococcus faecium; read-out: MIC
Procedure, shortened: (§2)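 Agar dilution susceptibility testing per NCCLS guidelines, covering clinical isolates (including resistant phenotypes) and nonresistant ATCC stock strains as controls. Plates read after 19–24 h of incubation. MIC reported in μg/mL.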

Enterococcus faecalis [4] = assay: Minimum concentration required to prevent the growth of vancomycin resistant (VanA) Enterococcus faecalis strain A0401; type: functional; conditions: Enterococcus faecalis; read-out: MIC; procedure, shortened: as §1
Enterococcus faecalis [5] = assay: Minimum concentration required to prevent the growth of vancomycin resistant (VanA) Enterococcus faecalis strain A0402; type: functional; conditions: Enterococcus faecalis; read-out: MIC; procedure, shortened: as §1
Enterococcus faecalis [6] = assay: Minimum concentration required to prevent the growth of nonresistant stock strain Enterococcus faecalis 29212 from American Type Culture Collection (ATCC); type: functional; procedure, shortened: as §1
Escherichia coli [7] = assay: Minimum concentration required to prevent the growth of cipro resistant (Cipro-R) Escherichia coli strain A3228; type: functional; procedure, shortened: as §2
Escherichia coli [8] = assay: Minimum concentration required to prevent the growth of cipro resistant (Cipro-R) Escherichia coli strain A3529; type: functional; procedure, shortened: as §2
Escherichia coli [9] = assay: Minimum concentration required to prevent the growth of cipro resistant (Cipro-R) Escherichia coli strain AA; type: functional; procedure, shortened: as §2
Escherichia coli [10] = assay: Minimum concentration required to prevent the growth of nonresistant stock Escherichia coli strain 25922 from American Type Culture Collection (ATCC); type: functional; conditions: ATCC25922; procedure, shortened: as §2
Enterococcus faecalis [11] = assay: Minimum concentration required to prevent the growth of vancomycin resistant (VanB) Enterococcus faecalis strain A1079; type: functional; procedure, shortened: as §1
Enterococcus faecalis [12] = assay: Minimum concentration required to prevent the growth of vancomycin resistant (VanB) Enterococcus faecalis strain A1081; type: functional; conditions: Enterococcus faecalis; read-out: MIC; procedure, shortened: as §1
Klebsiella pneumoniae = assay: Minimum concentration required to prevent the growth of cipro resistant (Cipro-I) Klebsiella pneumoniae strain AM; type: functional; procedure, shortened: as §1
Listeria monocytogenes [13] = assay: Minimum concentration required to prevent the growth of Listeria monocytogenes strain A0182; type: functional; procedure, shortened: as §2
Listeria monocytogenes [14] = assay: Minimum concentration required to prevent the growth of Listeria monocytogenes strain A0183; type: functional; procedure, shortened: as §2
Pseudomonas aeruginosa [15] = assay: Minimum concentration required to prevent the growth of Pseudomonas aeruginosa strain 28215; type: functional; procedure, shortened: as §2
[16] = system: Staphylococcus epidermidis; assay: Minimum concentration required to prevent the growth of multiply resistant Staphylococcus epidermidis (MRSE) and cipro resistant (Cipro-R) coag.-neg. Staph. A0247; type: functional; procedure, shortened: as §1
[17] = system: Staphylococcus epidermidis; assay: Minimum concentration required to prevent the growth of multiply resistant Staphylococcus epidermidis (MRSE) and cipro resistant (Cipro-R) coag.-neg. Staph. A0248; type: functional; procedure, shortened: as §1
[18] = system: Staphylococcus epidermidis; assay: Minimum concentration required to prevent the growth of multiply resistant Staphylococcus epidermidis (MRSE) coag.-neg. Staph. A0244; type: functional; procedure, shortened: as §1
[19] = system: Staphylococcus epidermidis; assay: Minimum concentration required to prevent the growth of multiply resistant Staphylococcus epidermidis (MRSE) coag.-neg. Staph. A0245; type: functional; procedure, shortened: as §1
Staphylococcus aureus [20] = assay: Minimum concentration required to prevent the growth of multiply resistant (MRSA) Staphylococcus aureus strain A0170; type: functional; procedure, shortened: as §1
Staphylococcus aureus [21] = assay: Minimum concentration required to prevent the growth of multiply resistant (MRSA) Staphylococcus aureus strain A0171; type: functional; procedure, shortened: as §1
Staphylococcus aureus [22] = assay: Minimum concentration required to prevent the growth of multiply resistant (MRSA) and cipro resistant (Cipro-R) Staphylococcus aureus strain A2800; type: functional; procedure, shortened: as §1
Staphylococcus aureus [23] = assay: Minimum concentration required to prevent the growth of multiply resistant (MRSA) and cipro resistant (Cipro-R) Staphylococcus aureus strain A2043; type: functional; procedure, shortened: as §1
Pseudomonas aeruginosa [24] = assay: Minimum concentration required to prevent the growth of Pseudomonas aeruginosa strain 28245; type: functional; procedure, shortened: as §2
Klebsiella oxytoca = assay: Minimum concentration required to prevent the growth of cipro resistant (Cipro-R) Klebsiella oxytoca strain A3530
Staphylococcus aureus [25] = assay: Minimum concentration required to prevent the growth of nonresistant stock strain Staphylococcus aureus 29213 from American Type Culture Collection (ATCC)

| Structure (SMILES) | MIC (Enterococcus faecalis [1]) [mg/L] | MIC (Enterococcus faecalis [2]) [mg/L] | MIC (Enterococcus faecalis [3]) [mg/L] | MIC (Enterococcus faecium) [mg/L] | MIC (Enterococcus faecalis [4]) [mg/L] | MIC (Enterococcus faecalis [5]) [mg/L] | MIC (Enterococcus faecalis [6]) [mg/L] | MIC (Escherichia coli [7]) [mg/L] | MIC (Escherichia coli [8]) [mg/L] | MIC (Escherichia coli [9]) [mg/L] | MIC (Escherichia coli [10]) [mg/L] | MIC (Enterococcus faecalis [11]) [mg/L] | MIC (Enterococcus faecalis [12]) [mg/L] | MIC (Klebsiella pneumoniae) [mg/L] | MIC (Listeria monocytogenes [13]) [mg/L] | MIC (Listeria monocytogenes [14]) [mg/L] | MIC (Pseudomonas aeruginosa [15]) [mg/L] | MIC [16] [mg/L] | MIC [17] [mg/L] | MIC [18] [mg/L] | further results |
| --- | --- | --- | --- | --- | --- | --- | --- | --- | --- | --- | --- | --- | --- | --- | --- | --- | --- | --- | --- | --- | --- |
| O=C(O)c1cn(C2CC2)c2cc(N3CCN(CCO[C@@H]4O[C@@H](CO)[C@@H](O)[C@H](O)[C@@H]4O)CC3)c(F)cc2c1=O | > 32 | 32 (≈ 59.5 µM) | 16 (≈ 29.8 µM) | > 32 | > 32 | 32 (≈ 59.5 µM) | 32 (≈ 59.5 µM) | > 32 | > 32 | > 32 | 2 (≈ 3.72 µM) | 32 (≈ 59.5 µM) | 16 (≈ 29.8 µM) | > 32 | > 32 | > 32 | 32 (≈ 59.5 µM) | > 32 | > 32 | 32 (≈ 59.5 µM) | MIC [19]: 16 mg/L (≈ 29.8 µM); MIC (Staphylococcus aureus [20]): 4 mg/L (≈ 7.44 µM); MIC (Staphylococcus aureus [21]): 8 mg/L (≈ 14.9 µM); MIC (Staphylococcus aureus [22]): > 32 mg/L; MIC (Staphylococcus aureus [23]): > 32 mg/L; MIC (Pseudomonas aeruginosa [24]): > 32 mg/L; MIC (Klebsiella oxytoca): > 32 mg/L; MIC (Staphylococcus aureus [25]): 16 mg/L (≈ 29.8 µM) |
| O=C(O)c1cn(C2CC2)c2cc(N3CCN(CCO[C@@H]4O[C@@H](CO)[C@H](O)[C@H](O)[C@@H]4O)CC3)c(F)cc2c1=O | > 32 | 32 (≈ 59.5 µM) | 32 (≈ 59.5 µM) | > 32 | > 32 | 32 (≈ 59.5 µM) | 32 (≈ 59.5 µM) | > 32 | > 32 | > 32 | 1 (≈ 1.86 µM) | 32 (≈ 59.5 µM) | 16 (≈ 29.8 µM) | > 32 | > 32 | > 32 | 16 (≈ 29.8 µM) | > 32 | > 32 | 32 (≈ 59.5 µM) | MIC [19]: 16 mg/L (≈ 29.8 µM); MIC (Staphylococcus aureus [20]): 8 mg/L (≈ 14.9 µM); MIC (Staphylococcus aureus [21]): 8 mg/L (≈ 14.9 µM); MIC (Staphylococcus aureus [22]): > 32 mg/L; MIC (Staphylococcus aureus [23]): > 32 mg/L; MIC (Pseudomonas aeruginosa [24]): > 32 mg/L; MIC (Klebsiella oxytoca): > 32 mg/L; MIC (Staphylococcus aureus [25]): 8 mg/L (≈ 14.9 µM) |
| O=C(O)c1cn(C2CC2)c2cc(N3CCN(CCCO[C@@H]4O[C@@H](CO)[C@H](O)[C@H](O)[C@@H]4O)CC3)c(F)cc2c1=O | 32 (≈ 58 µM) | 16 (≈ 29 µM) | 16 (≈ 29 µM) | > 32 | 32 (≈ 58 µM) | 32 (≈ 58 µM) | 16 (≈ 29 µM) | > 32 | > 32 | > 32 | 0.25 (≈ 0.453 µM) | 16 (≈ 29 µM) | 16 (≈ 29 µM) | > 32 | 32 (≈ 58 µM) | 32 (≈ 58 µM) | 16 (≈ 29 µM) | > 32 | > 32 | 32 (≈ 58 µM) | MIC [19]: 8 mg/L (≈ 14.5 µM); MIC (Staphylococcus aureus [20]): 8 mg/L (≈ 14.5 µM); MIC (Staphylococcus aureus [21]): 16 mg/L (≈ 29 µM); MIC (Staphylococcus aureus [22]): > 32 mg/L; MIC (Staphylococcus aureus [23]): > 32 mg/L; MIC (Pseudomonas aeruginosa [24]): > 32 mg/L; MIC (Klebsiella oxytoca): > 32 mg/L; MIC (Staphylococcus aureus [25]): 16 mg/L (≈ 29 µM) |
